Experimental data as given in ChEMBL document CHEMBL1157585, “Synthesis and characterization of novel 1,2,4-triazine derivatives with antiproliferative activity” (Bioorg Med Chem, 2010).
Values after ≈ are worked out from the molar mass of the structure shown.

Assays:
K562 = experiment: Antiproliferative activity against human K562 cells after 72 hrs by resazurin dye reduction assay; format: functional; conditions: K562, 72 h
Outline: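 K-562 cells grown at 37 °C in RPMI 1640 with ultraglutamine, gentamicin and 10% heat-inactivated FBS. About 10,000 cells seeded per well in 0.1 mL medium. Compounds were dissolved in DMSO, diluted in DMEM and incubated with cells for 72 h at 37 °C, humidified, 5% CO2. Viable cells were read by CellTiter-Blue resazurin fluorescence. GI50 was taken where the dose-response curve crosses 50% of untreated control, with 4 parallels per concentration.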

HeLa = experiment: Cytotoxicity against human HeLa cells after 72 hrs by methylene blue staining; format: functional
Outline: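 HeLa cells were cultured at 37 °C in RPMI 1640 with ultraglutamine, gentamicin and 10% heat-inactivated FBS, then pre-incubated 48 h without compound. Compound dilutions went onto the subconfluent monolayers, followed by 72 h at 37 °C, humidified, 5% CO2. Cells were fixed with glutaraldehyde, stained 15 min with 0.05% methylene blue and eluted with 0.33 N HCl, with OD read at 660 nm. CC50 was taken at 50% of untreated control, with 4 parallels per concentration.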

[1] = Antiproliferative activity against HUVEC after 72 hrs by resazurin dye reduction assay; format: cell-based; conditions: human, HUVEC cells
[2] = Octanol-water partition coefficient, log P by RP-HPLC method; format: physicochemical
Albumin = Albumin (Homo sapiens, UniProt P02768); experiment: Binding affinity to HSA after 30 mins assessed as quenching of intrinsic HSA fluorescence emission by spectrofluorimetric assay; format: ADME
Outline: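 Intrinsic tryptophan fluorescence of HSA at 2 µM final in PBS pH 7.4. Compound stocks were made in DMSO and titrated at increasing concentrations, with 30 min incubation at ambient temperature. Kd came from a quadratic binding equation fitted by nonlinear least squares (Marquardt).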

Chain of Albumin (P02768 whole entry): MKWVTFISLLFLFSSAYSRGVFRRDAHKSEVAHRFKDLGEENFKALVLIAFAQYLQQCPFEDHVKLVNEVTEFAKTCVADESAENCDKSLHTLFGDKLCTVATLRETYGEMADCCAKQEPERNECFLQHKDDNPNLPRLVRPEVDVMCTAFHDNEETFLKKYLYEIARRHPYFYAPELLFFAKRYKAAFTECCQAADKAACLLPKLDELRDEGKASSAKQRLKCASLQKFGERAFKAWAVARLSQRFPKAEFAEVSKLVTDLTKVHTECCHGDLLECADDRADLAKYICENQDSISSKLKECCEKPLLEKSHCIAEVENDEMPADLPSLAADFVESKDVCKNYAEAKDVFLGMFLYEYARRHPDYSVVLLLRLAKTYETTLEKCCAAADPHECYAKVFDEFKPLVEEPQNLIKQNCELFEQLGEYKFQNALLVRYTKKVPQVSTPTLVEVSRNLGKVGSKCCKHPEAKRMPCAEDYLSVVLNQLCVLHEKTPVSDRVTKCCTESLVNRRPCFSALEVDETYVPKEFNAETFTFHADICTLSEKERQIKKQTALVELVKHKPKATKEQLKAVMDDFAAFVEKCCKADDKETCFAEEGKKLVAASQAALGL

Compound | GI50 (K562) [mg/L] | CC50 (HeLa) [mg/L] | GI50 at 72 h [1] [mg/L] | logP [2] | Kd (Albumin) [µM]
CN(C)C1=NN(c2ccc(Cl)cc2)CN(c2ccccc2Cl)C1=O | 11 (≈ 30.3 µM) | 39.4 (≈ 108 µM) | 16.1 (≈ 44.3 µM) | 4.2 | 10.2
O=C1C(N2CCOCC2)=NN(c2ccc(Cl)cc2)CN1c1ccccc1Cl | > 50 | > 50 | 45.6 (≈ 113 µM) | 4 | 
Cc1ccc(NC(=O)c2ccc(CN3CCN(C)CC3)cc2)cc1Nc1nccc(-c2cccnc2)n1 [IMATINIB] | 0.1 (≈ 0.203 µM) |  | 10.9 (≈ 22.1 µM) |  | 
O=C1C(N2CCCC2)=NN(c2ccccc2)CN1c1ccccc1Cl | 5.2 (≈ 14.7 µM) | 44.3 (≈ 125 µM) | 40.9 (≈ 115 µM) | 4 | 2.46
O=C1C(N2CCCC2)=NN(c2ccc(Cl)cc2)CN1c1ccccc1Cl | 8.6 (≈ 22.1 µM) | > 50 | 18.9 (≈ 48.6 µM) | 4.6 | 2.77
CN(C)C1=NN(c2ccccc2)CN(c2ccccc2Cl)C1=O | 5.8 (≈ 17.6 µM) | 39.5 (≈ 120 µM) | 34.5 (≈ 105 µM) | 3.6 | 7.96
COc1cccc2c1C(=O)c1c(O)c3c(c(O)c1C2=O)C[C@@](O)(C(=O)CO)C[C@@H]3O[C@H]1C[C@H](N)[C@H](O)[C@H](C)O1 [DOXORUBICIN] | 1 (≈ 1.84 µM) | 2 (≈ 3.68 µM) | 0.1 (≈ 0.184 µM) | 0.71 | 
O=C1C(N2CCCCC2)=NN(c2ccccc2)CN1c1ccccc1Cl | 42 (≈ 114 µM) | 26 (≈ 70.5 µM) | 24.7 (≈ 67 µM) | 4.6 | 
O=C1C(N2CCCCC2)=NN(c2ccc(Cl)cc2)CN1c1ccccc1Cl | > 50 | > 50 | > 50 | 5 | 
O=C1C(N2CCOCC2)=NN(c2ccccc2)CN1c1ccccc1Cl | > 50 | > 50 | > 50 | 3.5 | 
